Source: publication PMC2638640 (Toxicological Sciences, 2008)

Experiments:
[1] = system: membrane ^3H-DA transport in striatal synaptosomes; assay: Inhibition of synaptosomal membrane ^3H-DA transport; format: biochemical, rat; conditions: for effect of nucleophile on in vitro neurotoxicity of HNE: nucleophile 500μM, HNE-exposed striatal synaptosomes; for effect on synaptosomal uptake: nonconjugated analogs, striatal synaptosomes
Method in brief: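 Striatal synaptosomes from adult male Sprague-Dawley rats (Percoll gradient, 15%/23% interface), 10 μg protein, were exposed 15 min at 30°C to graded concentrations of test compound or Krebs-HEPES buffer. Samples were washed, filter-trapped and superfused 3 min with 0.30μM 3H-DA. Uptake measured ± Na+ (choline substitution), by scintillation. IC50 (95% CI) by nonlinear regression; n = 4–6.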

[2] = Rate constants for reaction of type 2 alkenes with cysteine sulfhydryl groups; format: physicochemical; conditions: second-order rate of reaction with L-cysteine at pH 7.4
Method in brief: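 L-Cysteine was incubated with molar excess of test alkene at pH 7.4 or 8.8, with remaining sulfhydryl measured over time by DTNB absorbance. Pseudo-first-order constants (k1) came from these plots, then second-order constants (k2). Thiolate-corrected constants via log(k k2) = log k2 + pKa – pH, taking sulfhydryl pKa 8.5; n = 4–6 at pH 7.4.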

[3] = system: ^3H-DA transport in striatal synaptic vesicles; assay: Inhibition of vesicular ^3H-DA transport; format: biochemical, rat; conditions: nonconjugated analogs, data not shown
Method in brief: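 Rat striatal synaptic vesicles (P5 pellet after osmotic shock of crude synaptosomes), 3 μg protein, were exposed 15 min to graded concentrations of test compound or assay buffer. They were then incubated 3 min at 30°C with Mg2+-ATP (2mM) and 0.30μM 3H-DA. Reaction stopped with cold buffer, followed by rapid filtration and scintillation counting. Nonspecific uptake: 4°C without Mg2+-ATP. IC50 (95% CI) by nonlinear regression; n = 3–5.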

[4] = system: total free sulfhydryl content in synaptosomes; assay: Loss of free sulfhydryl groups in synaptosomes; format: biochemical, rat; conditions: nonconjugated analogs, striatal synaptosomes
Method in brief: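 Rat striatal synaptosomes (200 μg protein) were incubated 15 min with graded concentrations of test compound or control buffer, then solubilized in 1% SDS. DTNB (3mM) added; after 5 min equilibration at 25°C, absorbance read at 412 nm against a no-DTNB blank. Free thiol calculated from the extinction coefficient 1.36 × 10^4/M/cm; n = 4–6.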

[5] = ref Doorn and Petersen, 2002, 2003; cited from earlier work

Question: With `CC(=O)N[C@@H](CS)C(=O)O` [NAC, N-acetyl-L-cysteine] as the molecule, how does the “effect of nucleophile on in vitro neurotoxicity of HNE” value (“effect of nucleophile” for short) [1] read?
Answer: significantly reduced HNE neurotoxicity

Question: For `C=CC=O` [Acrolein, acrolein], which “Log k2 (pH = 7.4)” value [2] is on record?
Answer: 2.596

Question: What does the source list for `CCC=O` [Propanal, propanal]?
Answer: effect on vesicular uptake [3]: did not affect vesicular uptake; effect on synaptosomal uptake [1]: did not affect; effect on synaptosomal sulfhydryl content [4]: did not affect

Question: With `C=CC(C)=O` [MVK, methyl vinyl ketone] as the molecule, how does the “Log k2 (pH = 7.4)” value [2] read?
Answer: 2.048

Question: For `NCCC(=O)N[C@@H](Cc1cnc[nH]1)C(=O)O` [carnosine, β-alanyl-L-histidine], which “effect of nucleophile” value [1] is on record?
Answer: neither NAL nor carnosine affected the in vitro neurotoxicity of HNE

Question: With `CC(=O)N[C@@H](CCCCN)C(=O)O` [NAL, N-acetyl-L-lysine] as the molecule, how does the “effect of nucleophile” value [1] read?
Answer: neither NAL nor carnosine affected the in vitro neurotoxicity of HNE

Question: With `C=CCO` [Allyl alcohol, allyl alcohol] as the molecule, how does the “effect on vesicular uptake” value [3] read?
Answer: did not affect vesicular uptake

Question: And the “effect on synaptosomal uptake” value [1]?
Answer: did not affect

Question: What about the “effect on synaptosomal sulfhydryl content” value [4] of the same molecule?
Answer: did not affect

Question: Which “Log k2 (pH = 7.4)” value [2] does the source give for `CCCCCC(O)C=CC=O` (stereo not drawn) [HNE, 4-Hydroxy-2-nonenal] here?
Answer: 0.938

Question: What about the “second-order rate constant k2 (mean ± SD), Cys toward HNE” value [5] of the same molecule?
Answer: 1.33 ± 0.083 M^∧(−1)s^∧(−1)

Question: And the “second-order rate constant k2 (mean ± SD), His toward HNE” value [5]?
Answer: 2.14 ± 0.312 × 10^−3 M^∧(−1)s^∧(−1)

Question: And the “second-order rate constant k2 (mean ± SD), Lys toward HNE” value [5]?
Answer: 1.33 ± 0.050 × 10^−3 M^∧(−1)s^∧(−1)
